Laboratory results published in ChEMBL document CHEMBL4014309, “Development of an Acrylate Derivative Targeting the NLRP3 Inflammasome for the Treatment of Inflammatory Bowel Disease” (J Med Chem, 2017).
Where a name gives a salt, the structure may show the parent alone. Activity calls are given as the source filed them. No cut-off for these calls is given here.

Experiments:
[1] = Cytotoxicity against human THP1 cells assessed as reduction in cell viability after 72 hrs by MTT assay; assay type: cell-based; conditions: THP-1 cells, read-out: TC50
Summary of the method: (§1)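 Human THP-1 cells were exposed to 0.1–100 µM for 72 h, and viability was read by MTT. TC50 is the concentration that cuts viability by 50%; percent viable cells at 100 µM is also reported. Mean ± SEM of ≥3 experiments.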

[2] = Cytotoxicity against human THP1 cells assessed as cell viability at 100 uM after 72 hrs by MTT assay; assay type: cell-based; conditions: THP-1 cells, read-out: Activity; summary of the method: as §1
[3] = molecular target: NACHT, LRR and PYD domains-containing protein 3 (Homo sapiens) (UniProt Q96P20); experiment: Inhibition of recombinant human NLRP3 ATPase assessed as hydrolysis of ATP at 50 uM preincubated for 15 mins followed by addition of ATP measured after 40 mins by ADP-Glo assay
Summary of the method: (§2)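 Human recombinant NLRP3 (0.105 µg) in 20 mM Tris-HCl pH 7.8, 133 mM NaCl, 20 mM MgCl2, 3 mM KCl, 0.56 mM EDTA, 0.5% DMSO. Compound (100 or 50 µM) was preincubated 15 min at 37 °C, then ATP (250 µM) was added for 40 min at 37 °C. ADP was read by ADP-Glo luminescence. Result is % inhibition vs vehicle; mean ± SEM, ≥3 experiments.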

[4] = Cysteamine reactivity of the compound in PBS assessed as second order rate constant for free cysteamine release at 250 uM and pH 7.4 after 90 mins by DTNB reagent based RP-UHPLC analysis
Summary of the method: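 Compound (250 µM) was mixed with equimolar cysteamine in pH 7.4 PBS containing 12.5% CH3CN at 37 °C. Free cysteamine was tracked with DTNB at several time points over 90 min. Second-order k2 came from 1/[CAM] = 1/[CAM]0 + kt, using 3–10 points per plot; mean ± SEM of ≥3 experiments.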

[5] = molecular target: NACHT, LRR and PYD domains-containing protein 3 (Homo sapiens) (UniProt Q96P20); experiment: Inhibition of recombinant human NLRP3 ATPase assessed as hydrolysis of ATP at 100 uM preincubated for 15 mins followed by addition of ATP measured after 40 mins by ADP-Glo assay; summary of the method: as §2
[6] = molecular target: NACHT, LRR and PYD domains-containing protein 3 (Homo sapiens) (UniProt Q96P20); experiment: Inhibition of NLRP3 in PMA-differentiated and LPS-primed human THP1 cells assessed as decrease in ATP-induced pyroptosis measured as LDH activity at 10 uM preincubated for 1 hr followed by ATP addition measured after 1 hr by colorimetric assay relative to control
Summary of the method: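 THP-1 cells were PMA-differentiated and LPS-primed, then pretreated with vehicle or compound (10 µM, 1 h). Pyroptosis was triggered with ATP (5 mM). LDH in supernatant was measured colorimetrically 1 h after ATP and expressed as percent decrease versus vehicle, mean ± SEM of ≥3 experiments.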

[7] = molecular target: NACHT, LRR and PYD domains-containing protein 3 (Homo sapiens) (UniProt Q96P20); experiment: Inhibition of recombinant human NLRP3 ATPase assessed as hydrolysis of ATP preincubated for 15 mins followed by addition of ATP measured after 40 mins by ADP-Glo assay; summary of the method: as §2
serum albumin = serum albumin (Homo sapiens, UniProt P02768); experiment: Binding affinity to human serum albumin after 5 mins by RP-UHPLC analysis; assay type: ADME; conditions: read-out: PB (converted)
[8] = molecular target: NACHT, LRR and PYD domains-containing protein 3 (Homo sapiens) (UniProt Q96P20); experiment: Irreversible inhibition of His-FLAG- tagged NLRP3-ATPase (unknown origin) at 100 uM preincubated for 55 mins followed by compound wash-out and ATP addition measured after 40 mins by ADP-Glo assay
Summary of the method: (§3)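 His-FLAG NLRP3 (105 ng/well) captured on anti-FLAG-coated, BSA-blocked wells for 3 h at 4 °C. Compound (100 µM final, 2% DMSO) preincubated 55 min at 37 °C. Wells were washed three times (or not washed), then ATP (250 µM) was added for 40 min at 37 °C. ADP was read by ADP-Glo. Equal protein loading was checked by anti-His ELISA.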

[9] = molecular target: NACHT, LRR and PYD domains-containing protein 3 (Homo sapiens) (UniProt Q96P20); experiment: Irreversible inhibition of His-FLAG- tagged NLRP3-ATPase (unknown origin) at 100 uM preincubated for 55 mins followed by ATP addition measured after 40 mins by ADP-Glo assay; summary of the method: as §3
[10] = molecular target: NACHT, LRR and PYD domains-containing protein 3 (Mus musculus) (UniProt Q8R4B8); experiment: Inhibition of NLRP3 inflammasome in LPS-primed C57BL/6 mouse bone marrow derived macrophages assessed as reduction in nigericin-induced IL-1beta production at 1 to 100 uM preincubated for 1 hr followed by stimulation with nigericin measured after 30 mins by ELISA
Summary of the method: (§4)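 Bone marrow macrophages from C57BL/6 mice, differentiated with 20% L-cell medium, primed with LPS (1 µg/mL, 3 h). Test agent or vehicle was added for 1 h, then ATP (5 mM, 30 min) or nigericin (10 µM, 30 min). IL-1β in the medium was measured by ELISA. LDH in the medium was measured colorimetrically as % of total cellular LDH.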

[11] = molecular target: NACHT, LRR and PYD domains-containing protein 3 (Mus musculus) (UniProt Q8R4B8); experiment: Inhibition of NLRP3 inflammasome in LPS-primed C57BL/6 mouse bone marrow derived macrophages assessed as reduction in ATP-induced pyroptosis at 1 to 100 uM preincubated for 1 hr followed by stimulation with ATP measured after 30 mins by LDH release assay
Summary of the method: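 LPS-primed (1 µg/mL, 3 h) C57BL/6 bone marrow macrophages were treated with compound or vehicle for 1 h, then given ATP (5 mM, 30 min). LDH in the medium was measured and expressed as percent of total cellular LDH.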

[12] = molecular target: NACHT, LRR and PYD domains-containing protein 3 (Mus musculus) (UniProt Q8R4B8); experiment: Inhibition of NLRP3 inflammasome in LPS-primed C57BL/6 mouse bone marrow derived macrophages assessed as reduction in ATP-induced IL-1beta production at 1 to 100 uM preincubated for 1 hr followed by stimulation with ATP measured after 30 mins by ELISA
Summary of the method: (§5)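 C57BL/6 bone marrow macrophages, differentiated with 20% L-cell medium, were primed with LPS (1 µg/mL, 3 h). They were then exposed to compound or vehicle for 1 h and stimulated with ATP (5 mM, 30 min). IL-1β released into the medium was measured by ELISA.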

[13] = molecular target: NACHT, LRR and PYD domains-containing protein 3 (Mus musculus) (UniProt Q8R4B8); experiment: Inhibition of NLRP3 inflammasome in LPS-primed C57BL/6 mouse bone marrow derived macrophages assessed as reduction in nigericin-induced pyroptosis at 1 to 100 uM preincubated for 1 hr followed by stimulation with ATP measured after 30 mins by LDH release assay; summary of the method: as §4
[14] = molecular target: NACHT, LRR and PYD domains-containing protein 3 (Mus musculus) (UniProt Q8R4B8); experiment: Inhibition of NLRP3 inflammasome in LPS-primed C57BL/6 mouse bone marrow derived macrophages assessed as reduction in ATP-induced IL-1beta production at 10 to 100 uM preincubated for 1 hr followed by stimulation with ATP measured after 30 mins by ELISA; summary of the method: as §5
[15] = molecular target: NACHT, LRR and PYD domains-containing protein 3 (Mus musculus) (UniProt Q8R4B8); experiment: Inhibition of NLRP3 inflammasome in LPS-primed C57BL/6 mouse bone marrow derived macrophages assessed as reduction in nigericin-induced pyroptosis at 10 to 100 uM preincubated for 1 hr followed by stimulation with ATP measured after 30 mins by LDH release assay; summary of the method: as §4
[16] = molecular target: NACHT, LRR and PYD domains-containing protein 3 (Mus musculus) (UniProt Q8R4B8); experiment: Inhibition of NLRP3 inflammasome in LPS-primed C57BL/6 mouse bone marrow derived macrophages assessed as reduction in nigericin-induced IL-1beta production at 10 to 100 uM preincubated for 1 hr followed by stimulation with nigericin measured after 30 mins by ELISA; summary of the method: as §4
[17] = molecular target: NACHT, LRR and PYD domains-containing protein 3 (Mus musculus) (UniProt Q8R4B8); experiment: Inhibition of NLRP3 inflammasome in LPS-primed C57BL/6 mouse bone marrow derived macrophages assessed as reduction in ATP-induced pyroptosis at 10 to 100 uM preincubated for 1 hr followed by stimulation with ATP measured after 30 mins by LDH release assay; summary of the method: as §4
Liver = experiment: Drug level in Sprague-Dawley rat liver microsomes treated with INF39 at 100 uM up to 2 hrs by UHPLC-MS analysis; assay type: ADME, microsome
[18] = Metabolic stability in Sprague-Dawley rat liver microsomes at 100 uM after 2 hrs in presence of NADPH-generating system by UHPLC-MS analysis; assay type: ADME, microsome; conditions: read-out: Stability
Summary of the method: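 Rat liver microsomes (0.5 mg protein/mL) in 100 mM phosphate buffer pH 7.4 with NADPH-generating system, compound 100 µM final (≤2% DMSO), 37 °C, shaking, up to 120 min. Samples were taken at 0, 15, 30, 60 and 120 min and quenched with acetonitrile on ice. Analysis by UHPLC-MS; runs were also done without NADPH system. ≥3 independent repeats.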

NACHT, LRR and PYD domains-containing protein 3 (Mus musculus), sequence (Q8R4B8 whole entry, the tested form may be a part): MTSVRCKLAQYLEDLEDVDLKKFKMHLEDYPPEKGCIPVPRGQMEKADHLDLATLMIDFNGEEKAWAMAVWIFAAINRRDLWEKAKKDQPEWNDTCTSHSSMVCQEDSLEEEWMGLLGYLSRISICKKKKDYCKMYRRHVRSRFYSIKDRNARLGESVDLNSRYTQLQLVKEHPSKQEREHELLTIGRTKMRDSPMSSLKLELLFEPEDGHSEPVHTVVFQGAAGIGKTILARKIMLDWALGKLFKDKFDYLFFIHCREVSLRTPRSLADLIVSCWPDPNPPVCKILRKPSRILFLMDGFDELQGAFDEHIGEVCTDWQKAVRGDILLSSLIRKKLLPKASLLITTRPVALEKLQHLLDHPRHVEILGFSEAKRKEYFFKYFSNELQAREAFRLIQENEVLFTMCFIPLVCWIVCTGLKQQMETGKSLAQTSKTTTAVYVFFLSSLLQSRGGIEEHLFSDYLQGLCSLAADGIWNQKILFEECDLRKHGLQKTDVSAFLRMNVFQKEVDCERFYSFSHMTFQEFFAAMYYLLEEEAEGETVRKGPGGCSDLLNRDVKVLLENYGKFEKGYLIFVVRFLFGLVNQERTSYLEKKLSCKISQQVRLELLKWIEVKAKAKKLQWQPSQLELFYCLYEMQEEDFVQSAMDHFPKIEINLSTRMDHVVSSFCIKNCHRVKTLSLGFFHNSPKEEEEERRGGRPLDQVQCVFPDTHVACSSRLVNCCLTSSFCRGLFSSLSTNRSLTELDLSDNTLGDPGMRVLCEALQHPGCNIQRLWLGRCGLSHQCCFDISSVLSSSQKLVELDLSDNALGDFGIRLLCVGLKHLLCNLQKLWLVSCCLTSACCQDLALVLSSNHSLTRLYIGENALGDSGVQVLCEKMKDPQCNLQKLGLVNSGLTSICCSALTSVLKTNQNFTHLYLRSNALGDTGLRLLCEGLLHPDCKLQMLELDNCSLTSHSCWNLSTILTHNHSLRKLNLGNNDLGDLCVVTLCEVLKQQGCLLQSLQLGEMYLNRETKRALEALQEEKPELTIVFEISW
NACHT, LRR and PYD domains-containing protein 3 (Homo sapiens), sequence (Q96P20 whole entry, the tested form may be a part): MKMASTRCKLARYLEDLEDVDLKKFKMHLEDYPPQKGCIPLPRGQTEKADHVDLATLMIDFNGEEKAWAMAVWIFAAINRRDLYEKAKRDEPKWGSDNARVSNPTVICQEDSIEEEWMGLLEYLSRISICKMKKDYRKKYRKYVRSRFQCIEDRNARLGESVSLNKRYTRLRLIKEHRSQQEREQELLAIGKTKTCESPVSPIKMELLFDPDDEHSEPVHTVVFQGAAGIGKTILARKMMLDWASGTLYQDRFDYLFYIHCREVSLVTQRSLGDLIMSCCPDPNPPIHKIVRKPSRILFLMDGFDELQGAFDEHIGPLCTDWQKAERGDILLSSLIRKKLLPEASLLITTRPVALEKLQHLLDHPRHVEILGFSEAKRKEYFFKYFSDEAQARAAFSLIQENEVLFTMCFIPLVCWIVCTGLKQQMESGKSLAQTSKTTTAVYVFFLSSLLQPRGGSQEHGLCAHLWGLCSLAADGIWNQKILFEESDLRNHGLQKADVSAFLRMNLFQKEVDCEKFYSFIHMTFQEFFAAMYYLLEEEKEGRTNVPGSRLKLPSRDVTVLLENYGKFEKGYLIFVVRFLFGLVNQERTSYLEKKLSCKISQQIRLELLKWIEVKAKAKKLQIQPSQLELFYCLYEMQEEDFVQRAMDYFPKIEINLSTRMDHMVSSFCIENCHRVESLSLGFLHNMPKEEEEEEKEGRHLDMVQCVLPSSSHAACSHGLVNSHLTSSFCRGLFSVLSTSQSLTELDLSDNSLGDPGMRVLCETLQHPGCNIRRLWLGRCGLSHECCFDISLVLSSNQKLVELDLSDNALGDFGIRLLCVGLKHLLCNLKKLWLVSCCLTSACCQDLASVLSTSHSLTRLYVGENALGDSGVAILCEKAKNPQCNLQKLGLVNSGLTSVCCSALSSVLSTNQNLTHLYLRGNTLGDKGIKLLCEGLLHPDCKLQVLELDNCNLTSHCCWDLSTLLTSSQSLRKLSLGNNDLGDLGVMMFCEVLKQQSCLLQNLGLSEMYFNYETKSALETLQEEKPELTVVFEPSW
serum albumin, sequence (P02768 whole entry, the tested form may be a part): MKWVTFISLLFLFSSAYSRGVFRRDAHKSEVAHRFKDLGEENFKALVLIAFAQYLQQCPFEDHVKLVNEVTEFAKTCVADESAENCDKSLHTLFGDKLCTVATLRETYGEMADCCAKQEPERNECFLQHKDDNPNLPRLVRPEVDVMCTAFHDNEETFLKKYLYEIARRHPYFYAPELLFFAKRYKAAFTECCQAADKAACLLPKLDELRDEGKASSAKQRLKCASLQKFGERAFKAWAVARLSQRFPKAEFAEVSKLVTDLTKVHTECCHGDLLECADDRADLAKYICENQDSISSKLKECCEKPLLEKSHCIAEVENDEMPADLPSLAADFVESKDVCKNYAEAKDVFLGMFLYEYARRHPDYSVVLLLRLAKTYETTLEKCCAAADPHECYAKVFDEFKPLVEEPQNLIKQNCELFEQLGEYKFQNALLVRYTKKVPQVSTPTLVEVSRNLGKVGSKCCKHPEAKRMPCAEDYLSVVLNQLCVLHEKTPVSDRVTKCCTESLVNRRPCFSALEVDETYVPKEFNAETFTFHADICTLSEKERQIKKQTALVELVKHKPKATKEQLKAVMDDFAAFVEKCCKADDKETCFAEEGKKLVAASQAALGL

Compound | CC50 at 72 h [1] [µM] | viability at 72 h, 100 µM [2] [%] | inhibition [3] | K [4] [M⁻¹ s⁻¹] | inhibition [5] | Drug metabolism [4] | inhibition [6] [%] | inhibition [7] | other results
C=C(C(=O)OCC)C(OCCC(=O)OCC)c1ccc(Cl)cc1Cl (configuration not stated) | > 100 | 87.7 | 10% | 0.292 |  |  |  |  | 
C=C(C(=O)O)C(O)c1ccc(Cl)cc1Cl (configuration not stated) | > 100 | 88.1 | 11% |  | 43% | Metabolite not detected | 40.2 | Dose-dependent effect | 
C=C(C(=O)OCC)C(O)c1ccccc1Cl (configuration not stated) | 65 |  | 32% | 0.824 | 72% |  | 80.9 | Dose-dependent effect | fraction unbound at 5 min (serum albumin): 0.35
C=C(C(=O)OCC)C(OC(C)=O)c1ccccc1Cl (configuration not stated) | 33.3 |  |  | 56.2 |  |  |  |  | 
CCOC(=O)C(C)Cc1ccccc1Cl (configuration not stated) | > 100 | 86.1 | inactive |  | 12% | Metabolite not detected | 3.8 | Dose-dependent effect | inhibition [8]: inactive; inhibition [9]: 10%
C=C(C(=O)OCC)C(O)c1ccc(Cl)cc1Cl (configuration not stated) | 68.3 |  | 19% | 1.34 | 35% |  | 74.4 | Dose-dependent effect | 
CCOC(=O)C1=CCOC1c1ccccc1Cl (configuration not stated) |  |  |  | 8.18 |  |  |  | Dose-dependent effect | 
O=[N+]([O-])/C=C/c1ccc2c(c1)OCO2 | 3.2 |  |  | 2.5 |  |  |  |  | 
COC(=O)/C=C/C(=O)OC [DIMETHYL FUMARATE] | 95.5 |  | inactive | 39 | inactive |  | 65.2 |  | inhibition [10]: Active; inhibition [11]: Active; inhibition [12]: Active; inhibition [13]: Active
C=C(C(=O)OCC)C(OCCC(=O)OCC)c1ccccc1Cl (configuration not stated) | > 100 | 95.7 | 27% | 0.734 | 56% |  |  | Dose-dependent effect | 
C=C(C(=O)OCC)C(OC)c1ccccc1Cl (configuration not stated) | > 100 | 78.1 | 24% | 1.6 | 60% |  | 37.2 | Dose-dependent effect | 
C=C(C(=O)O)C(O)c1ccccc1Cl (configuration not stated) | > 100 | 80.7 | 21% |  | 69% | Metabolite not detected |  | Dose-dependent effect | 
Cc1ccc(S(=O)(=O)/C=C/C#N)cc1 | 1.5 |  |  |  |  |  |  |  | inhibition [14]: Active; inhibition [15]: Active; inhibition [16]: Active; inhibition [17]: Active
C=C(Cc1ccccc1Cl)C(=O)O | > 100 | 102 | 22% |  | 44% | Metabolite not detected | 35.8 | Dose-dependent effect | Drug metabolism (Liver): Metabolite_Detected; remaining at 2 h, 100 µM [18]: > 99%
CC(Cc1ccccc1Cl)C(=O)O (configuration not stated) | > 100 | 98.7 | inactive |  | 15% | Metabolite not detected | 5.2 |  | 
